Rows were chosen to be rich in hits. Some 1.5% of all compounds tested hit in one or more screens of this group.
Statin myotox sup: protects C2C12 myotubes from simvastatin toxicity | ATP luminescence, 48 h; scaled: DMSO 0, geranylgeraniol control 100 | rescue of ATP level, % at 7.49 µM | hit rate 0.78% among 330,000 | AID 602340;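 active = mean ATP rescue above about 67%, or every replicate alone reaching that limit, limit read from the data, passing the limit was not always enough; inconclusive = no clear call, values can overlap the other calls; inactive = mean under the limit and some replicate under it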;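 note: myotubes were challenged with 10 µM simvastatin during compound exposure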
Cneo AK release: Cryptococcus neoformans lysis via adenylate kinase release. C. neoformans lysis, adenylate kinase release luminescence, 4 h; normalised: neutral wells 0, clomiphene wells 100. lysis activity, % at 15 µM. hit rate 0.2% among 360,000. AID 651654;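 active = mean lysis activity across replicates of at least 80%, whatever share of replicates individually reach that level; inactive = mean lysis activity below 80%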
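Material: C. neoformans cells; Schedule: 4 h static compound exposure, 37 °C, read 1 h post-reagent; Measured by: adenylate kinase release luminescence; Read-out: signal increase indicating cell lysis; Controls: Clomiphene as positive lysis control.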
Mot1-301 SUMO: inhibitors of SUMOylation pathway: yeast Mot1-301 growth rescue; S. cerevisiae Mot1-301 growth rescue, ATP luminescence, 38.5C; percent above DMSO median, 100 means doubled; growth rescue, % at 18.8 µM; hit rate 1% among 320,000; AID 2716;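 active = every valid replicate shows activation above 250% relative to neutral control wells; inactive = the rest, any valid replicate at or below 250%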
Each line names hits and unclear results; the compound was inactive in the other large screens.

CN1CCc2c(sc3c2c(=O)n(-c2cccc(Cl)c2)c2nncn32)C1	none
CC(C)NC(=O)Nc1ccc2c(c1)CC(=O)N([C@H](C)CO)C[C@H](C)[C@H](CN(C)C(=O)Nc1ccccc1)O2	none (no result: Mot1-301 SUMO)
CCOC(=O)c1c(N)c(C#N)c2n1CCCC2	Statin myotox sup 113
C/C=C/c1ccc(OCCCNC(C)CC)c(OC)c1 (centres undefined)	Statin myotox sup 99
Cn1ncc(Cl)c1C(=O)Nc1cccnc1	Statin myotox sup 101.1
Cc1ccc(C(=O)Nc2cccc([N+](=O)[O-])c2)cc1S(=O)(=O)Nc1ccc(NC(=O)c2ccccc2)cc1	none (no result: Statin myotox sup, Cneo AK release)
CSc1nc2nc3c(c(=O)n2[nH]1)CCCC3	Statin myotox sup 119
COc1ccc(C(=O)Nc2ccc3c(c2)nc(CCNC(C)=O)n3C)cc1	none
Cc1ccc(S(=O)(=O)NCC[C@@H]2CC[C@@H](NC(=O)c3cccc(F)c3)[C@H](CO)O2)cc1	none (no result: Mot1-301 SUMO)
C/C=C/c1ccc([C@@H]2[C@H](CO)N(C(C)=O)[C@H]2CNC(=O)c2ccncc2)cc1	none (no result: Mot1-301 SUMO)
COc1cccc(C(=O)Nc2ccc3c(c2)OC[C@@H](C)N(CC2CC2)C[C@H](C)[C@@H](OC)CN(C)C3=O)c1	none (no result: Mot1-301 SUMO)
O=C(N[C@H]1CC[C@@H](CCNC(=O)C2CCOCC2)O[C@H]1CO)c1ccccn1	none (no result: Mot1-301 SUMO)
C[C@H]1CN([C@@H](C)CO)C(=O)c2cc(Br)cnc2O[C@@H]1CN(C)Cc1ccccn1	Cneo AK release 107 (no result: Statin myotox sup, Mot1-301 SUMO)
COc1cccc(NC(=O)N2C[C@@H](O)COC[C@H]3O[C@@H](CC(=O)NCc4ccccc4F)CC[C@@H]32)c1	none (no result: Mot1-301 SUMO)
OC[C@@H]1[C@H](c2ccc(/C=C/c3ccccc3)cc2)[C@@H]2CN(Cc3ccncc3)CCCCN12	none (no result: Mot1-301 SUMO)
C[C@@H]1CN([C@H](C)CO)C(=O)c2cc(NS(=O)(=O)c3ccc(Cl)cc3)ccc2O[C@@H]1CN(C)C(=O)Nc1ccccc1	Statin myotox sup 82.3 (no result: Mot1-301 SUMO)
CCc1cc2c(NCCC(=O)O)ncnc2s1	none
COc1cc(/C=C(\C#N)c2nc3ccccc3[nH]2)cc(Br)c1OCc1ccc(F)cc1	none
C=CCN1CCCc2c(-c3ccc(OCCO)cc3)noc2-c2cc(OC)c(OC)cc2CC1	none (no result: Statin myotox sup, Mot1-301 SUMO)
COC(=O)CCC(=O)NNC(=O)c1ccc(Br)cc1	Statin myotox sup 101
Cc1ccc2c(c1)[C@H]1[C@H](CO2)[C@H](c2ccccc2)[C@]2(C)C(=O)Nc3ccc(F)cc3C(=O)N12	none (no result: Mot1-301 SUMO)
COc1ccccc1NC(=O)N1C[C@@H](O)COC[C@H]2O[C@@H](CC(=O)NCCc3ccccc3)CC[C@@H]21	none (no result: Mot1-301 SUMO)
C[C@H](CO)N1C[C@H](C)[C@H](CN(C)Cc2ccccc2)OCCCC[C@H](C)Oc2ccc(NS(=O)(=O)c3cccs3)cc2C1=O	Cneo AK release 91 (no result: Statin myotox sup, Mot1-301 SUMO)
O=C(NC(=S)Nc1ccc(F)c(Cl)c1)C1CC1	none (no result: Statin myotox sup)
O=C(/C=C/c1ccc[nH]1)c1ccc(F)cc1	none (no result: Statin myotox sup, Cneo AK release)
Cc1cccc(-c2ccc([C@@H]3[C@@H](CO)N4CCCCN(S(=O)(=O)c5cccs5)C[C@@H]34)cc2)c1	none (no result: Statin myotox sup, Mot1-301 SUMO)
CN(C(=O)c1ccc(NC(=O)Cc2ccc(NC(=O)C3CCN(C(=O)CCc4ccccc4)CC3)cc2)cc1)C1CC1	Statin myotox sup 160
C[C@H](CO)N1C[C@H](C)[C@H](CN(C)C(=O)Nc2ccccc2)Oc2c(NS(=O)(=O)c3ccccc3)cccc2C1=O	none (no result: Mot1-301 SUMO)
Clc1ccc(SCc2cc(N3CCOCC3)nc(-c3ccccn3)n2)cc1	none (no result: Statin myotox sup, Cneo AK release)
FC(F)(F)c1nc2ccccc2n1CCNc1nc(CN2CCCCC2)cs1	none
c1ccc(C(c2ccccc2)N2CCN(Cc3nnnn3C3CCCC3)CC2)cc1	Statin myotox sup 77
CCc1c(C)sc(NC(=O)c2ccco2)c1C(=O)N1CCOCC1	none
C[C@H](CO)N1C[C@H](C)[C@H](CN(C)Cc2ccc(Cl)c(Cl)c2)Oc2ccc(NS(=O)(=O)c3ccc(F)cc3)cc2CC1=O	none (no result: Cneo AK release, Mot1-301 SUMO)
CCN1C2=C(C(=O)CCC2)C(c2ccc(O)c(Br)c2)C2=C1CCCC2=O	none
COc1ccc(NC(=S)Nc2ccc(Oc3ccccc3)cc2)cc1	Mot1-301 SUMO 277
C[C@H]1CCCCO[C@@H](CN(C)C(=O)Nc2ccc(C(F)(F)F)cc2)[C@@H](C)CN([C@@H](C)CO)C(=O)c2cc(NC(=O)NC3CCCCC3)ccc2O1	none (no result: Statin myotox sup, Mot1-301 SUMO)
Cc1ccccc1NC(=O)Cn1c(CCC(=O)O)ccc1-c1cccs1	none (no result: Statin myotox sup, Cneo AK release)
C[C@@H]1CCCCO[C@@H](CN(C)C(=O)Nc2ccc(C(F)(F)F)cc2)[C@H](C)CN([C@@H](C)CO)C(=O)c2cc(NC(=O)Nc3ccc(F)cc3)ccc2O1	none (no result: Mot1-301 SUMO)
CC(C)c1onc(C(=O)NCc2cccs2)c1[N+](=O)[O-]	none (no result: Statin myotox sup, Cneo AK release)
CN(C)C(=O)c1cccc(-c2ccc3c(c2)[C@H]2[C@H](CCN2C(=O)c2ccccc2)[C@@H](CO)N3C)c1	none (no result: Mot1-301 SUMO)
CC(C)c1onc(C(=O)NCCc2ccccc2)c1[N+](=O)[O-]	none (no result: Statin myotox sup, Cneo AK release)
C[C@@H]1CN([C@@H](C)CO)C(=O)c2cc(NS(=O)(=O)c3ccc(F)cc3)ccc2O[C@@H](C)CCCCO[C@@H]1CN(C)C(=O)Nc1cccc2ccccc12	none (no result: Statin myotox sup, Mot1-301 SUMO)
COc1ccc(N(Cc2cc3ccccc3[nH]c2=O)S(=O)(=O)c2ccccc2)cc1	Statin myotox sup 182
C[C@@H]1CN([C@@H](C)CO)C(=O)c2cc(NC(=O)c3ccncc3)ccc2O[C@@H](C)CCCCO[C@@H]1CN(C)Cc1ccc(C(F)(F)F)cc1	Statin myotox sup 120.6 (no result: Mot1-301 SUMO)
CC(=O)OC[C@]12CC[C@H]3[C@@](C)(CC[C@H]4C(C)(C)CCC[C@]34C)[C@@H]1C[C@@H](C1=CC(=O)O[C@@H]1OC(C)=O)O2	none (no result: Statin myotox sup, Cneo AK release)
CC(C)CCOc1cccc(OCC(=O)Nc2ccncc2)c1	Mot1-301 SUMO 317
CCC(c1nnnn1C1CCCC1)N1CCN(c2ccccc2F)CC1 (centres undefined)	Statin myotox sup 124
CCCNC(=O)[C@H]1[C@H](CO)[C@H]2Cn3c(ccc(-c4ccc(F)cc4)c3=O)[C@@H]1N2CCC	none (no result: Mot1-301 SUMO)
Cc1nnc2n(C)c(=O)c3c4c(sc3n12)COC(C)(C)C4	none (no result: Statin myotox sup, Cneo AK release)
O=C(c1cccc(F)c1)N1C[C@@H]2[C@H](c3ccccc31)[C@H](CO)N2C(=O)c1cccc(F)c1	none (no result: Mot1-301 SUMO)
O=C1CC(c2ccccc2)CC(O)=C1C=NCC1CCCO1 (centres undefined)	none (no result: Statin myotox sup)
CCCN1[C@@H]2c3ccc(C4=CCCC4)c(=O)n3C[C@@H]2[C@@H](CO)[C@@H]1C(=O)NCC	none (no result: Mot1-301 SUMO)
O=C(NCc1cccs1)c1ccc(CS(=O)(=O)c2ccc(Cl)cc2)o1	none
Oc1[nH]c2ccccc2c1C=Nc1ccc2c(c1)OCO2	Statin myotox sup 118
COC(=O)c1ccc(CSc2nc3c(cnn3-c3ccc(C)c(C)c3)c(=O)[nH]2)o1	Statin myotox sup 132
CC1(c2ccccc2)CC(C)(C)N2C(=O)C3(C(C#N)=C(N)Oc4cc(O)ccc43)c3cccc1c32 (centres undefined)	Statin myotox sup 87
O=C(COC(=O)CCC(=O)c1cccs1)Nc1ccc(S(=O)(=O)N2CCOCC2)cc1	none

From PubChem
